Tests used:
Cavia porcellus = experiment: The compound was tested in vivo for the inhibition of IgG1-mediated bronchoconstriction in guinea pig at 0.03 mg/kg administered perorally; type: functional; conditions: route oral; for ED50: read-out: ID50 (the source's name)
How it was run: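 Male Hartley guinea pigs, 8–12 per group, were passively sensitized ip with 1 mL IgG-like anti-ovalbumin antiserum. After 24 h they were urethane-anesthetized, ventilated and given gallamine. Compound was given orally 1 h before ovalbumin challenge (5 mg/kg iv). Konzett–Rössler overflow was read as % inhibition versus controls at 5 min after challenge.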

Histamine H1 receptor [1] = target: T1, Histamine H1 receptor (Cavia porcellus, UniProt P31389); experiment: Binding affinity for histamine H1 receptor from guinea pig cerebellum, using [3H]pyrilamine as radioligand at 0.1 uM; type: tissue-based
T1 sequence (P31389 whole entry): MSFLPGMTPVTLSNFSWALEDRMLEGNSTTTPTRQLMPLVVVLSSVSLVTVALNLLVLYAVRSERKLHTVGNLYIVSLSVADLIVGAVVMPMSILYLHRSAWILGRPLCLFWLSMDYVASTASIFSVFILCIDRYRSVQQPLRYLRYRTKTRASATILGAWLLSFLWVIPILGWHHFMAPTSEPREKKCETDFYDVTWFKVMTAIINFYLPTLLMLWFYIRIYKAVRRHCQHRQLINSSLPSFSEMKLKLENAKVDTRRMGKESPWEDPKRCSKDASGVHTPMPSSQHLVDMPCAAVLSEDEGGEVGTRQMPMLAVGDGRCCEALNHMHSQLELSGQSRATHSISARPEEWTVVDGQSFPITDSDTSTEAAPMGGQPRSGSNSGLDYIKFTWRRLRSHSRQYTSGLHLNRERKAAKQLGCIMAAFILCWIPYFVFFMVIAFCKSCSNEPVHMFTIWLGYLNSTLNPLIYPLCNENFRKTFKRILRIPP
How it was run: (§1)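 Male Hartley guinea-pig cerebellum membranes (washed twice, 35000–35500g) in 50 mM Na/K phosphate, pH 7.5. Tissue (10 mg wet weight) was incubated with 3.8 nM [3H]pyrilamine and 0.1 μM drug for 30 min at 25 °C. Nonspecific binding was set with 1 μM astemizole. Bound ligand was collected by GF/C filtration with three ice-cold washes and counted by liquid scintillation.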

[2] = target: T2, Muscarinic acetylcholine receptor M1 (Rattus norvegicus) (UniProt P08482); experiment: Binding affinity for Muscarinic acetylcholine receptor M1 from rat striatum, using [3H]quinuclidinyl benzilate as radioligand at 10 uM.
T2 sequence (whole entry): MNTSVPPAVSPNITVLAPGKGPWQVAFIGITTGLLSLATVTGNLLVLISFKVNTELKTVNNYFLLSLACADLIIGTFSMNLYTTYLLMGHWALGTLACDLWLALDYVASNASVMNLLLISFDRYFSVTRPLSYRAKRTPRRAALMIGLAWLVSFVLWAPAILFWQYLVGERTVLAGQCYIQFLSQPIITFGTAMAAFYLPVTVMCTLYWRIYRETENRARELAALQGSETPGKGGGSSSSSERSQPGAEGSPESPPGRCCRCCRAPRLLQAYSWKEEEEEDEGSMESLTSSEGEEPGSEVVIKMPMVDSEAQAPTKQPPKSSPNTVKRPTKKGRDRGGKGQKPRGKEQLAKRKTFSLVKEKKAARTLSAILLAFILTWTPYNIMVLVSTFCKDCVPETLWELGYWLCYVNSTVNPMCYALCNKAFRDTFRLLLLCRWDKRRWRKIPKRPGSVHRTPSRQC
How it was run: (§2)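 Rat striatum was homogenized in water and diluted to 200 volumes in 50 mM Na/K phosphate, pH 7.4. Nonspecific binding was defined with 1 μM unlabeled dexetimide. Bound ligand was collected by GF/B filtration with three ice-cold buffer washes and counted by scintillation.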

Rattus norvegicus [3] = experiment: The compound was tested in vivo for inhibitory effect on 48-h homologous passive cutaneous anaphylaxis (PCA) in rats administered perorally; type: functional; conditions: po
How it was run: (§3)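 Male Wistar rats, three per group, received intradermal anti-ovalbumin rat IgE serum (0.05 mL, 1:8 in saline) at two dorsal sites. After 48 h they were challenged iv with 1 mg ovalbumin plus 5 mg Evans blue. Compound was given orally 1 h before challenge. […] ED50 came from responders (>50% inhibition).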

[4] = target: Histamine H1 receptor (Cavia porcellus) (UniProt P31389); experiment: (§4) The compound was tested in vitro for binding affinity against histamine H1 receptor from guinea pig cerebellum, using [3H]pyrilamine as radioligand at 0.1 uM; type: tissue-based; how it was run: as §1
Histamine H1 receptor (Cavia porcellus), sequence (P31389 whole entry): as the sequence (P31389 whole entry) above

[5] = target: T2, Muscarinic acetylcholine receptor M1 (Rattus norvegicus); experiment: The compound was tested in vitro for binding affinity against muscarinic acetylcholine Muscarinic acetylcholine receptor M1 from rat striatum, using [3H]quinuclidinyl benzilate as radioligand at 10 uM.
How it was run: as §2, with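 “7.4. Tissue (5 mg wet weight) was incubated with 1.26 nM [3H]quinuclidinyl benzilate for 60 min at 37 °C.” for “7.4.”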

Rattus norvegicus [6] = experiment: The compound at 1 mg/kg was tested in vivo for inhibitory effect on 48-h homologous passive cutaneous anaphylaxis (PCA) in rats administered perorally
Rattus norvegicus [7] = experiment: The compound at 1 uM was tested in vivo for inhibitory effect on 48-h homologous passive cutaneous anaphylaxis (PCA) in rats administered perorally; type: functional; conditions: in the assay text read “at 1 mg/kg” for “at 1 uM”; how it was run: as §3
Rattus norvegicus [8] = experiment: The compound at 10 uM was tested in vivo for inhibitory effect on 48-h homologous passive cutaneous anaphylaxis (PCA) in rats administered perorally; type: functional; conditions: in the assay text read “at 10 mg/kg” for “at 10 uM”; how it was run: as §3
[9] = target: T2, Muscarinic acetylcholine receptor M1 (Rattus norvegicus); experiment: The compound was tested in vitro for binding affinity Muscarinic acetylcholine receptor M1 from rat striatum, using [3H]quinuclidinyl benzilate as radioligand at 10 uM.
How it was run: as §2, with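 “7.4. Tissue (5 mg wet weight) was incubated with 1.26 nM [3H]quinuclidinyl benzilate for 60 min at 37 °C.” for “7.4.”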

Histamine H1 receptor [10] = target: T1, Histamine H1 receptor; experiment: as §4; type: tissue-based
How it was run: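 Male Hartley guinea-pig cerebellum membranes (washed twice, 35000–35500g) in 50 mM Na/K phosphate, pH 7.5. Nonspecific binding was set with 1 μM astemizole. Bound ligand was collected by GF/C filtration with three ice-cold washes and counted by liquid scintillation.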

| Structure (SMILES) | inhibition in vivo at 0.03 mg/kg (Cavia porcellus) [%] | Ki (Histamine H1 receptor [1]) [nM] | inhibition [2] [%] | ED50 (Rattus norvegicus [3]) [mg/kg] | ED50 (Cavia porcellus) [mg/kg] | further results |
| --- | --- | --- | --- | --- | --- | --- |
| CN(C)CC/C=C1/c2ccccc2COc2ccc(/C=C/C(=O)O)cc21.O=C(O)/C=C/C(=O)O | 1.1 | 29 | -1 | 1 | – | – |
| CN(C)CC/C=C1\c2ccccc2COc2ccc(CCC(=O)O)cc21 | – | 4.2 | 5 | 0.26 | 0.0064 | – |
| CN1CCC(=C2c3ccccc3CC(=O)c3sccc32)CC1 [KETOTIFEN] | – | – | 55 | 4.8 | 0.009 | – |
| CN1CCN(C/C=C2\c3ccccc3COc3ccc(C(=O)O)cc32)CC1.O=C(O)/C=C/C(=O)O | – | – | – | – | – | inhibition [4]: 0%; inhibition [5]: 2%; Inhibition (Rattus norvegicus [6]): 10% |
| CN(C)CC/C=C1\c2ccccc2COc2ccc(CCO)cc21 | – | 0.48 | 72 | 0.14 | 0.0059 | – |
| Cc1ccc2c(c1)/C(=C/CCN(C)C)c1ccccc1CO2.O=C(O)/C=C/C(=O)O | – | 0.13 | – | – | – | Inhibition (Rattus norvegicus [7]): 20% |
| CN(C)CC/C=C1/c2ccccc2COc2ccc(C(=O)O)cc21 | – | 20 | 1 | 0.25 | 0.053 | – |
| CN(C)CC/C=C1\c2ccccc2COc2ccc(CC(=O)O)cc21 | – | 5.2 | -1 | 0.021 | 0.0041 | – |
| O=C(O)/C=C/C(=O)O.O=C(O)c1ccc2c(c1)/C(=C/CN1CCOCC1)c1ccccc1CO2 | – | – | – | – | – | inhibition [4]: 19%; inhibition [5]: 2%; Inhibition (Rattus norvegicus [6]): 12% |
| O=C(O)/C=C/C(=O)O.O=C(O)c1ccc2c(c1)/C(=C/CN1CCSCC1)c1ccccc1CO2 | – | – | – | – | – | inhibition [4]: 30%; inhibition [5]: 3%; Inhibition (Rattus norvegicus [8]): 24% |
| CN(C)CC/C=C1\c2ccccc2COc2ccc(C(=O)O)cc21.O=C(O)/C=C/C(=O)O | – | 4.2 | 5 | 0.74 | 0.021 | – |
| CN(C)CC/C=C1/c2ccccc2COc2ccc(CCC(=O)O)cc21 | – | – | – | 0.32 | 0.015 | inhibition [9]: 2%; Ki (Histamine H1 receptor [10]): 15 nM |
| CN(C)CC/C=C1/c2ccccc2COc2ccc(CC(=O)O)cc21.Cl [OLOPATADINE HYDROCHLORIDE] | – | 16 | 3 | 0.049 | 0.03 | – |
| CN(C)CC/C=C1/c2ccccc2COc2ccc(CCO)cc21 | – | – | 80 | 0.12 | – | Ki (Histamine H1 receptor [10]): 0.63 nM |
| CN(C)CCC/C=C1/c2ccccc2COc2ccc(C(=O)O)cc21 | 11 | – | 2 | 1.2 | – | Ki (Histamine H1 receptor [10]): 5.8 nM |
| CC(C)O.O=C(O)c1ccc2c(c1)/C(=C\CCN1CCOCC1)c1ccccc1CO2 | -1 | – | – | – | – | inhibition [4]: 24%; inhibition [5]: -2%; Inhibition (Rattus norvegicus [7]): 74% |
| CN(C)C/C=C1\c2ccccc2COc2ccc(C(=O)O)cc21.O=C(O)/C=C/C(=O)O | 28 | 12 | -2 | – | – | Inhibition (Rattus norvegicus [6]): 19% |
| CN(C)CCC/C=C1\c2ccccc2COc2ccc(C(=O)O)cc21 | 1.4 | 6.3 | 12 | 1.2 | – | – |
| CN(C)CC/C=C(/c1ccccc1)c1cccc(C(=O)O)c1 | – | – | 4 | – | – | inhibition [4]: 10% |
| CN(C)CCC/C=C1/c2ccccc2COc2ccc(CC(=O)O)cc21 | 60 | 4.6 | 2 | – | – | Inhibition (Rattus norvegicus [7]): 55% |
| O=C(O)/C=C/C(=O)O.O=C(O)c1ccc2c(c1)/C(=C\CCN1CCCC1)c1ccccc1CO2 | 8.7 | 5 | 3 | – | – | Inhibition (Rattus norvegicus [8]): 53% |
| CCN(CC)CC/C=C1/c2ccccc2COc2ccc(C(=O)O)cc21.O=C(O)/C=C/C(=O)O | 19 | 10 | 3 | 0.12 | – | – |
| CN(C)CCSC1c2ccccc2COc2ccc(C(=O)O)cc21.Cl (configuration not stated) | – | 14 | – | 0.92 | 0.029 | inhibition [5]: 7% |
| CN(C)CC/C=C1/c2ccccc2COc2cc(C(=O)O)ccc21 | – | 24 | -1 | – | – | Inhibition (Rattus norvegicus [6]): 19% |
| O=C(O)c1ccc2c(c1)/C(=C\CCN1CCSCC1)c1ccccc1CO2 | 27 | 7.6 | 27 | – | – | Inhibition (Rattus norvegicus [7]): 60% |
| CN1CCN(C/C=C2\c3ccccc3COc3ccc(CC(=O)O)cc32)CC1.O=C(O)/C=C/C(=O)O | – | – | – | – | – | inhibition [4]: 29%; inhibition [5]: 3%; Inhibition (Rattus norvegicus [7]): 44% |
| CN(C)C/C=C1\c2ccccc2COc2ccc(CC(=O)O)cc21 | – | – | – | 0.077 | 0.018 | inhibition [9]: 1%; Ki (Histamine H1 receptor [10]): 11 nM |

Reference: ChEMBL document CHEMBL1126065, “Synthesis and antiallergic activity of 11-(aminoalkylidene)-6,11-dihydrodibenz[b,e]oxepin derivatives” (J Med Chem, 1992)
